For 9 molecules, Activity and inhibition results are on record in ChEMBL document CHEMBL4725385, “Design and synthesis of β-strand-fixed peptides inhibiting aggregation of amyloid β-protein” (Bioorg Med Chem, 2020).

Data set [1] deals with SH-SY5Y. The data set can be described thus: Neuroprotective activity against amyloid beta (1 to 42 residues) induced cytotoxicity in human SH-SY5Y cells assessed as cell viability at 10 uM after 48 hrs by MTT assay. The data set is classed as functional, cell-based. The method in brief:
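SH-SY5Y cells (ATCC) were grown in DMEM/F-12 with 10% FBS and penicillin/streptomycin at 37 °C, 5% CO2. Cells were plated at 2.0 × 10^4 per well and pre-incubated for 24 h. HFIP-treated Aβ42 (final 1 µM) and compound (final 10 µM) were added, with 0.5% DMSO and 0.01% NH4OH final. After 48 h, MTT (5 mg/mL stock) was added for 4 h, then DMSO was used for solubilization. Mean ± SD, n = 3.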
For orientation: Tetrazolium dyes change colour on reduction, which living cells bring about.

The target in data set [2] is Amyloid-beta precursor protein (Homo sapiens) (UniProt P05067). In words: Inhibition of HFIP-pretreated amyloid beta (1 to 42) (unknown origin) aggregation in PBS buffer at pH 7.4 assessed as effect on fibril formation at 40 uM after 48 hrs by uranyl acetate staining based transmission electron microscopy. An outline of the steps: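 HFIP-treated Aβ42 (final 10 µM) was incubated with compound (final 40 µM) in PBS containing 1% DMSO, pH 7.4, at 37 °C for 48 h. Pellets were collected by centrifugation and resuspended in distilled water. They were left on formvar-coated copper grids for 5 min, negatively stained with 2% uranyl acetate and imaged by TEM.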
Amyloid-beta precursor protein (Homo sapiens), sequence (P05067 whole entry): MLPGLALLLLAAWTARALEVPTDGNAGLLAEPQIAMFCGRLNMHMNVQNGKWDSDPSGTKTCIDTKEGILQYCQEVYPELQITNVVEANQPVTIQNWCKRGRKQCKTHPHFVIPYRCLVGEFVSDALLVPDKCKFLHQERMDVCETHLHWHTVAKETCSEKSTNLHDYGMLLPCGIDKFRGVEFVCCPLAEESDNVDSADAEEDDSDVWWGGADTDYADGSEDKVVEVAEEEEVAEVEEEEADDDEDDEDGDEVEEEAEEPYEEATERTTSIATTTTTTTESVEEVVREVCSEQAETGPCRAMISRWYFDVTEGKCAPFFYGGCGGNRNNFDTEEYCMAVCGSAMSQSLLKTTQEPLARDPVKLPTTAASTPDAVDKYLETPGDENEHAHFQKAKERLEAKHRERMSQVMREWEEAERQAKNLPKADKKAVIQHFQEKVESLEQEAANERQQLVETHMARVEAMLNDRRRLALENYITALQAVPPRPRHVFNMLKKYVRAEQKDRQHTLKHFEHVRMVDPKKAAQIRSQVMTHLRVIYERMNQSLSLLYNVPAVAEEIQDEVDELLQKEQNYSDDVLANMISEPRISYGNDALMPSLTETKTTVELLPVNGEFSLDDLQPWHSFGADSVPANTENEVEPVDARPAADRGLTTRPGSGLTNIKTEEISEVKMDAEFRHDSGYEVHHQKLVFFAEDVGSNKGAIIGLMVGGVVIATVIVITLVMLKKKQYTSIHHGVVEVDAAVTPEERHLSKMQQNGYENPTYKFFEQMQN

Data set [3] shares this target. In words: Inhibition of HFIP-pretreated amyloid beta (1 to 42) (unknown origin) aggregation in PBS buffer at pH 7.4 at 40 uM incubated for 48 hrs by thioflavin-T fluorescence assay. The method in brief:
(§1)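 Aβ42 pretreated with HFIP (1 mg/mL, 30 min RT, sonicated 5 min, dried to film), then diluted from 0.1% NH4OH stock to final 10 µM in PBS (50 mM sodium phosphate, 100 mM NaCl) with compound from DMSO stock (final 1% DMSO), pH 7.4. Incubated at 37 °C for 0–48 h. Aliquots were frozen at -80 °C, then mixed with 5.0 µM Th-T in 50 mM Gly-NaOH pH 8.5. Fluorescence read at ex 430/em 510 nm, buffer background subtracted; mean ± SD, n = 4.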

The target is the same in data set [4]. The data set can be described thus: Inhibition of HFIP-pretreated amyloid beta (1 to 42) (unknown origin) aggregation in PBS buffer at pH 7.4 incubated for 48 hrs by thioflavin-T fluorescence assay. The method in brief:
as §1

The subject of data set [5] is SH-SY5Y. In words: Cytotoxicity against human SH-SY5Y cells assessed as reduction in cell viability at 10 uM measured after 48 hrs by MTT assay. The data set is classed as cell-based.

Activity calls are given as the source filed them. The calls are words filed in the database; no cut-off is given here. Peptide text beside a SMILES is read from it.

On to `CC(C)C[C@H](N)C(=O)N[C@H]1Cc2ccc(cc2)OC/C=C/C[C@@H](C(=O)N[C@@H](CC(=O)O)C(=O)O)NC(=O)[C@H](Cc2ccccc2)NC1=O`, for which the result in data set [1] was inactive. Besides, the inhibition entry in data set [2] is “inactive”. In data set [3], the inhibition result is “Active”.
`CC(C)C[C@H](N)C(=O)N[C@H]1Cc2ccc(cc2)OC/C=C/C[C@@H](C(=O)N[C@@H](C)C(=O)O)NC(=O)[C@H](Cc2ccccc2)NC1=O`: the result in data set [1] was inactive. In addition, the inhibition result in data set [2] was “inactive”. Moreover, the inhibition entry in data set [4] is “Dose-dependent effect”.
Regarding `CC(C)C[C@H](N)C(=O)N[C@H](C(=O)N[C@H]1Cc2ccc(cc2)OC/C=C/C[C@@H](C(=O)O)NC(=O)[C@H](Cc2ccccc2)NC1=O)C(C)C`, the result in data set [1] was inactive. In addition, the inhibition entry in data set [2] and in data set [3] was “inactive” in each case.
For the molecule `CC(C)C[C@H](N)C(=O)N1CCC[C@H]1C(=O)N[C@@H](Cc1ccccc1)C(=O)N[C@@H](Cc1ccccc1)C(=O)O` (H-LPFF-OH), the inhibition result in data set [3] was “inactive”.
Still for that read-out and setting: next, `COC(=O)[C@@H]1C/C=C/COc2ccc(cc2)C[C@H](NC(=O)OC(C)(C)C)C(=O)N[C@@H](CC(C)C)C(=O)N1`: “inactive”.
Take `CC(C)[C@@H]1NC(=O)[C@@H](N)C/C=C/COc2ccc(cc2)C[C@@H](C(=O)N[C@@H](Cc2ccccc2)C(=O)N[C@@H](C)C(=O)O)NC1=O`: the result in data set [1] was inactive. The inhibition result in data set [2] and in data set [3] was “inactive” throughout.
As to `O=C(O)C[C@H](NC(=O)[C@@H]1C/C=C/COc2ccc(cc2)C[C@H](NC(=O)[C@@H]2CCCN2)C(=O)N[C@@H](Cc2ccccc2)C(=O)N1)C(=O)O`, in data set [1], the result was inactive. Also, the inhibition result in data set [2] was “inactive”. Further, the inhibition entry in data set [3] was “Active”.
In the case of `C[C@H](NC(=O)[C@@H]1C/C=C/COc2ccc(cc2)C[C@H](NC(=O)[C@@H]2CCCN2)C(=O)N[C@@H](Cc2ccccc2)C(=O)N1)C(=O)O`, the outcome in data set [1] was inactive. Besides, the inhibition result in data set [2] is “inactive”. Also, in data set [3], the inhibition result was “Active”.
As to `CC(C)C[C@H](N)C(=O)N[C@H]1C/C=C/COc2ccc(cc2)C[C@@H](C(=O)N[C@@H](C)C(=O)O)NC(=O)[C@H](Cc2ccccc2)NC1=O`, the Activity result in data set [5] is recorded as “Toxic”. Further, in data set [1], the outcome was inactive. Further, the inhibition entry in data set [2] was “inactive”. Also, the inhibition entry in data set [4] was “Dose-dependent effect”.
